How the values were obtained:
Assay type in all cases: functional
[1] = organism: Oryctolagus cuniculus; assay: In vitro inhibitory concentration measured against U-46,619 (1 uM) induced aggregation of washed platelets (WP) in rabbit; N-Negative
[2] = organism: Rattus norvegicus; assay: In vitro inhibitory concentration measured against U-46,619 (30 nM) induced contraction for rat aorta
[3] = organism: Rattus norvegicus; assay: In vitro inhibitory concentration measured against collagen ([…]) induced aggregation of washed platelets (WP) in rat
Procedure, shortened: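 Rat washed platelets; aggregation triggered with collagen at 4 µg/mL; inhibitory concentration reported as IC50, following a procedure from earlier work.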

[4] = organism: Oryctolagus cuniculus; assay: In vitro inhibitory concentration measured against U-46,619 (1 uM) induced aggregation of washed platelets (WP) in rabbit

Row | IC50 [1] | IC50 [2] [nM] | IC50 [3] [nM] | IC50 [4] [nM] | SMILES
1 | Negative | > 140000 | > 14500 | – | O=C(O)CCCCCNS(=O)(=O)c1ccccc1
2 | – | 2800 | 290 | 700 | O=C(O)CCCCCCCNS(=O)(=O)c1ccccc1
3 | – | – | – | 300 | O=C(O)COc1ccc(CCNS(=O)(=O)c2ccccc2)cc1 [SULOTROBAN]
4 | – | 6400 | 3480 | > 10000 | O=C(O)CCCCCCCCCCCNS(=O)(=O)c1ccccc1
5 | – | – | 41 | 48 | O=C(O)CCC/C=C\CCCNS(=O)(=O)c1ccccc1
6 | – | 55300 | 11600 | > 10000 | O=C(O)CCCCCCNS(=O)(=O)c1ccccc1
7 | Negative | > 140000 | > 14500 | – | O=C(O)CCCCNS(=O)(=O)c1ccccc1
8 | Negative | – | – | – | CCCCCCC(O)CCCCCCCCCCC(=O)O (configuration not stated)
9 | – | 4600 | 4350 | 10000 | O=C(O)CCCCCCCCCCNS(=O)(=O)c1ccccc1
10 | Negative | > 140000 | > 14500 | – | O=C(O)CCCNS(=O)(=O)c1ccccc1
11 | – | 1600 | 410 | 400 | O=C(O)CCCCCCCCNS(=O)(=O)c1ccccc1
12 | – | 1.4 | 2.9 | 6 | O=C(O)CCC/C=C\C[C@@H]1C(NS(=O)(=O)c2ccccc2)C2CC[C@@H]1C2 (some centres not stated)

Row | SMILES | IC50 [1] | IC50 [2] [nM] | IC50 [3] [nM] | IC50 [4] [nM]
13 | O=C(O)CCCCCCCCCCCO | Negative | – | – | –

— ChEMBL document CHEMBL1125265, “FTIR spectral study of intramolecular hydrogen bonding in thromboxane A2 receptor antagonist S-145 and related compounds. 3. Conformation and activity of S-145 analogues” (J Med Chem, 1991)
